“Also recorded” adds a separate entry of the source.
What was measured:
Sprague-Dawley rats = experiment: 90-Day subchronic toxicity study; assay type: in vivo, rat; conditions: 90 days
Method in brief: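 Male and female Crl:CD(SD) rats, 20/sex/group, fed 0 (basal diet), 30, 60 or 100 mg/kg/day in the diet for 90 days. […] End-points: functional observation battery, motor activity, body weight gain, food consumption, hematology, clinical chemistry, urinalysis, organ weights, necropsy, and histopathology of at least 53 tissues (control and high dose only).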

[1] = Toxicokinetics in the 90-day dietary study; assay type: in vivo, Sprague-Dawley rats; conditions: for AUC(0-t): Sprague-Dawley [Crl:CD(SD)], rat, in vivo, po, AUC(0-24)
[2] = In vitro oxidative metabolism, rat liver microsomes; assay type: in vitro ADME
Method in brief: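 Pooled mixed-gender liver microsomes (human or Sprague-Dawley rat) were incubated with test compound plus NADPH for 60 min at 37 °C, then quenched with acetonitrile. Controls: time-zero and 60-min incubations without NADPH, plus testosterone incubations to confirm microsomal activity. Metabolites were sought by LC/MS full-scan analysis with UV detection at 214, 240 and 254 nm.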

[3] = Relative oral bioavailability of sodium, phosphate and hemisulfate salts in rats; assay type: in vivo, Sprague-Dawley rats
Method in brief: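 Male Sprague-Dawley rats, 4/group, received a single 30 mg/kg oral gavage dose in 1% methylcellulose of either parent acid or its sodium, phosphate or sulfate salt. Jugular-catheter blood was drawn at about 15 and 30 min and at 1, 2, 4, 8 and 24 h. Plasma parent was measured by LC/MS/MS with an internal standard. Relative AUClast and Cmax were corrected for molecular-weight differences.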

Swiss albino (CD-1) mice = experiment: In vivo mouse micronucleus assay; conditions: 500-2000 mg/kg bw oral, male mice
[4] = Dietary exposure estimate; conditions: 100 mg/kg bw/day vs 2400 μg/day
[5] = male, Sprague-Dawley, rat, plasma, po, 30 mg/kg

SMILES: Cc1nc2cccc(OCC(C)(C)C(=O)NC(C)C)c2c(N)c1C(=O)O [S9632, 4-amino-5-(3-(isopropylamino)-2,2-dimethyl-3-oxopropoxy)-2-methylquinoline-3-carboxylic acid]
- Findings (Sprague-Dawley rats; 30, 60, 100 mg/kg/day food ad-mix): No test-article related findings
- NOEL (Sprague-Dawley rats; food ad-mix, male and female rats, highest dose tested): 100 mg/kg/day
- AUC(0-t) ([1]; both, 30 mg/kg/day, food ad-mix 30 mg/kg/day, Day 90, Combined): 341 ng·h/mL
- AUC(0-t) ([1]; both, 100 mg/kg/day, food ad-mix 100 mg/kg/day, Day 7, Combined): 1040 ng·h/mL
- AUC(0-t) ([1]; both, 100 mg/kg/day, food ad-mix 100 mg/kg/day, Day 90, Combined): 1200 ng·h/mL
- AUC(0-t) ([1]; female, 30 mg/kg/day, food ad-mix 30 mg/kg/day, Day 90, Female): 389 ng·h/mL
- AUC(0-t) ([1]; female, 100 mg/kg/day, food ad-mix 100 mg/kg/day, Day 90, Female): 1400 ng·h/mL
- AUC0-24/dose ([1]; food ad-mix 30 mg/kg/day, Day 7, Combined): 5.92 ng·h/mL/mg/kg
- AUC0-24/dose ([1]; food ad-mix 30 mg/kg/day, Day 7, Female): 3.5 ng·h/mL/mg/kg
- AUC0-24/dose ([1]; food ad-mix 30 mg/kg/day, Day 7, Male): 8.34 ng·h/mL/mg/kg
- AUC0-24/dose ([1]; food ad-mix 30 mg/kg/day, Day 90, Combined): 11.4 ng·h/mL/mg/kg
- AUC0-24/dose ([1]; food ad-mix 30 mg/kg/day, Day 90, Female): 13.0 ng·h/mL/mg/kg
- AUC0-24/dose ([1]; food ad-mix 30 mg/kg/day, Day 90, Male): 9.75 ng·h/mL/mg/kg
- AUC0-24/dose ([1]; food ad-mix 60 mg/kg/day, Day 7, Combined): 6.61 ng·h/mL/mg/kg
- AUC0-24/dose ([1]; food ad-mix 60 mg/kg/day, Day 7, Female): 9.43 ng·h/mL/mg/kg
- AUC0-24/dose ([1]; food ad-mix 60 mg/kg/day, Day 7, Male): 3.79 ng·h/mL/mg/kg
- AUC0-24/dose ([1]; food ad-mix 60 mg/kg/day, Day 90, Combined): 13.3 ng·h/mL/mg/kg
- AUC0-24/dose ([1]; food ad-mix 60 mg/kg/day, Day 90, Female): 9.14 ng·h/mL/mg/kg
- AUC0-24/dose ([1]; food ad-mix 60 mg/kg/day, Day 90, Male): 17.5 ng·h/mL/mg/kg
- AUC0-24/dose ([1]; food ad-mix 100 mg/kg/day, Day 7, Combined): 10.4 ng·h/mL/mg/kg
- AUC0-24/dose ([1]; food ad-mix 100 mg/kg/day, Day 7, Female): 11.7 ng·h/mL/mg/kg
- AUC0-24/dose ([1]; food ad-mix 100 mg/kg/day, Day 7, Male): 9.15 ng·h/mL/mg/kg
- AUC0-24/dose ([1]; food ad-mix 100 mg/kg/day, Day 90, Combined): 12.0 ng·h/mL/mg/kg
- AUC0-24/dose ([1]; food ad-mix 100 mg/kg/day, Day 90, Female): 14.0 ng·h/mL/mg/kg
- AUC0-24/dose ([1]; food ad-mix 100 mg/kg/day, Day 90, Male): 10.0 ng·h/mL/mg/kg
- AUC(0-t) ([1]; male, 30 mg/kg/day, food ad-mix 30 mg/kg/day, Day 90, Male): 293 ng·h/mL
- AUC(0-t) ([1]; male, 100 mg/kg/day, food ad-mix 100 mg/kg/day, Day 90, Male): 1000 ng·h/mL
- Metabolism (Phase I biotransformations) ([2]; 10 µM, 60 min, 37 °C, NADPH): not metabolized; also recorded: No Phase I biotransformations
- Level above which no metabolism was observed ([2]; 60 min incubation): ≤ 0.1 % of the parent drug
- AUC(0-t) [3, 5]: 59.6 ± 26.1 ng·h/mL
- Cmax [3, 5]: 38.7 ± 24.5 ng/mL
- %Cmax Relative to S9632 ([3]; single oral 30 mg/kg, male rats, corrected for molecular weight): 100.0%
- Micronucleus formation (in vivo), result (Swiss albino (CD-1) mice): did not induce micronuclei; also recorded: Negative
- NOAEL (90-day) relative to estimated dietary exposure [4]: 2500 times

Source: paper PMC5598146 (Toxicology Reports, 2015)
